Test results published in PubChem BioAssay.
Active and inactive are the calls of the source.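 Rule for the calls, unless noted: active = Her2 level under about 52% in both replicate screens, with viability over 70% of control (limit read from the data); inconclusive = Her2 under the limit in one screen only, or viability under 70%; inactive = Her2 level above the set limit.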 Square brackets hold non-standard residues; d marks the D form. Peptide text beside a SMILES is read from it. * marks the point of attachment. ξ: configuration not given here. Piv = CC(C)(C)C(=O)*; ξNva = CCCC(N)C(=O)O

Tests used:
[1] = reducers of endogenous Her2 protein level, primary screen, SKBR3 breast tumor cells, AlphaScreen, ATP viability (AID 461); settings: 18-24 h, measured here: SKBR3 viability, ATP luminescence, at 10 µM;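 for Her2 level: lower value means less Her2 protein in the cells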;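 for viability: percent of carrier control wells set as 100% viability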
[2] = target: Receptor tyrosine-protein kinase erbB-2 (Homo sapiens) (UniProt P04626); experiment: as above; settings: 18-24 h, at 10 µM, stronger effect = lower value
Receptor tyrosine-protein kinase erbB-2 (Homo sapiens), sequence (P04626 whole entry, looked up): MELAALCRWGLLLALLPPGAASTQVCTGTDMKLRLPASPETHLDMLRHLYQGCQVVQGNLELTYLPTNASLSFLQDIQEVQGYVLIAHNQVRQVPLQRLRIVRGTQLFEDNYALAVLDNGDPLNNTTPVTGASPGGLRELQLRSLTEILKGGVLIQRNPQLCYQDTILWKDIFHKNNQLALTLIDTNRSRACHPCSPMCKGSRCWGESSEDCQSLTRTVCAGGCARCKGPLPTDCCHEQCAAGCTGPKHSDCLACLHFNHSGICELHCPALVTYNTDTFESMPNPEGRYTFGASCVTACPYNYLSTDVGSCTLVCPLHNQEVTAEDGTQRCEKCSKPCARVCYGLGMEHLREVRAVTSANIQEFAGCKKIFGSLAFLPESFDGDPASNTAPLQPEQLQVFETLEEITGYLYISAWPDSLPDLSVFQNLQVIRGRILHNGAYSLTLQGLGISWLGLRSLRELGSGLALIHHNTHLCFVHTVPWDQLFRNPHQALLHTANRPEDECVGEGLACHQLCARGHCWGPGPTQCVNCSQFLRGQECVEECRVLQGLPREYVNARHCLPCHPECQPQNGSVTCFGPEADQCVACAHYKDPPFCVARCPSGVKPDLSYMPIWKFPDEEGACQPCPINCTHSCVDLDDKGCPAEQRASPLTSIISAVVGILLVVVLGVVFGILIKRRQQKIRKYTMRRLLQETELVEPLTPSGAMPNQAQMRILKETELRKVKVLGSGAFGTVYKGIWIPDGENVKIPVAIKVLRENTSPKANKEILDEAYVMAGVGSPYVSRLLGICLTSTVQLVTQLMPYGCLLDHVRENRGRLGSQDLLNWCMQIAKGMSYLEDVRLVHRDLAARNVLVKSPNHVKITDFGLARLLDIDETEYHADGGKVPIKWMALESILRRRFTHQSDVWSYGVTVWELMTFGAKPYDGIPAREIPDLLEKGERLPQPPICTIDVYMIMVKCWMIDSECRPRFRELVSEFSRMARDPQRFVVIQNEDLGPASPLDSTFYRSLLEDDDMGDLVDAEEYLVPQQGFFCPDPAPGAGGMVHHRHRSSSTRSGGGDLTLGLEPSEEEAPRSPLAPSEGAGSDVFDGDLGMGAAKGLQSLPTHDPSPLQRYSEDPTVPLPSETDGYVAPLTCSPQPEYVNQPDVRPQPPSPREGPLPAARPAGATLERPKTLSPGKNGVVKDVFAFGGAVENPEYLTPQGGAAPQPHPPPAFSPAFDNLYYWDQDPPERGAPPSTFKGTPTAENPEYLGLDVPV

[3] = SK-BR-3 cell growth inhibitors, pilot screen, 24 h, human (AID 572;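 active = viability at or below 10% of carrier control in both of two separate runs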;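 note: compound exposure lasted between 18 and 24 h rather than exactly 24 h; 100% = carrier-treated control wells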); settings: SK-BR-3 viability, CellTiter-Glo luminescence, at 10 µM, stronger effect = lower value
[4] = HUVEC growth inhibition – cell-based, human, primary screen (AID 575;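 active = viability at or below 30% in both replicate assays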;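 note: 100% = median of untreated cell wells with 0.1% DMSO on each plate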); settings: HUVEC proliferation, CellTiter-Glo luminescence, 72 h; at 10 µM; stronger effect = lower value
Procedure, shortened: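 Test system: primary human umbilical vein endothelial cells. Quantity: 1250 cells/well. Compound: single 10 µM dose, 0.1% DMSO, from 5x medium stock. Timing: 72 h treatment at 37 °C. Detection: ATP-based CellTiter-Glo luminescent read. Benchmarks: vehicle and MePR control wells. Format: 384-well plates coated with collagen.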

[5] = growth inhibitors of H69AR lung tumor, primary screen, human, duplicate replicates (AID 580;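 active = viability at or under a set limit in both replicates, limit being median viability minus 3 SD, cut at about 48% in these data, passing the limit was not always enough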;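 note: 100% = mean luminescence of untreated wells and 0% = no signal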); settings: H69AR lung tumor cells viability, ATP luminescence, 72 h; at 10 µM; stronger effect = lower value
[6] = reversal of MRP1-mediated doxorubicin resistance, pilot screen, H69AR cells, doxorubicin co-treatment (AID 601;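 active = viability loss from added drug above about 55%, and viability with drug at most 40%, in both replicates, limit read from the data, passing the limit was not always enough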); settings: CellTiter-Glo, 72 h, at 10 µM; for differential viability (reversal): stronger effect = higher value
[7] = 384-well plate pilot, post-Golgi transport modulator project, inhibition of yeast transport mutant growth (AID 636; in the data active = inhibition above about 31%); settings: absorbance 615 nm, about 18 h, stronger effect = higher value
[8] = growth suppression of yeast trafficking mutant, preliminary HTS, modulators of trafficking downstream of Golgi apparatus project, 1536-format plate, OD 615 nm (AID 637; in the data active = inhibition above about 30%); settings: yeast transport mutant growth, absorbance 615 nm, 18 h; stronger effect = higher value
[9] = H69AR cells + 2 uM doxorubicin, measured here: viability with 2 uM doxorubicin, stronger effect = lower value
[10] = H69AR cells, compound alone cytotoxicity

SMILES | viability [1] | Her2 level [2] | viability [3] | viability [4] | viability [5] | differential viability (reversal) ([6]; H69AR cells + 2 uM doxorubicin) | viability [6, 9] | viability [6, 10] | inhibition [7] | inhibition [8]
CCCC(NC(=O)CNC(=O)C(C)(C)C)C(=O)O (stereo not drawn) (Piv-Gly-[ξNva]-OH) | 91% | 91.5% (inactive) | 91% (inactive) | 96.1% (inactive) | 97.5% (inactive) | 1.52% (inactive) | 96% | 97.5% | -2% (inactive) | -3.71% (inactive)
CC(C)Cn1c(-c2ccc(F)cc2)n[nH]c1=S | 114% | 98.5% (inactive) | 114% (inactive) | 80% (inactive) | 88.8% (inactive) | 8.11% (inactive) | 80.7% | 88.8% | -5% (inactive) | -1.33% (inactive)
COC(=O)C1=CN(C(C)C)C=C(C(=O)OC)C1c1cc2c(cc1Br)OCO2 | 92.5% | 87.5% (inactive) | 92.5% (inactive) | 74% (inactive) | 85.4% (inactive) | 9.5% (inactive) | 75.9% | 85.4% | -1.47% (inactive) | -4.29% (inactive)
CCOC(=O)c1c(NC(=O)c2nn(CC)cc2Br)c(C#N)cn1-c1ccccc1 | 78% | 90% (inactive) | 78% (inactive) | 62.5% (inactive) | 74.8% (inactive) | 2.55% (inactive) | 72.2% | 74.8% | -4.61% (inactive) | -6.17% (inactive)
O=C(Nc1ccc2snnc2c1)N1CCSCC1 | 108% | 104% (inactive) | 108% (inactive) | 103% (inactive) | 98.9% (inactive) | 2.63% (inactive) | 96.2% | 98.9% | 0.77% (inactive) | -0.5% (inactive)
O=C1CC(N2CCN(C3CCc4ccccc4C3)CC2)C(=O)N1c1ccccc1 (stereo not given) | 89.5% | 97.5% (inactive) | 89.5% (inactive) | 102% (inactive) | 91.6% (inactive) | 1.58% (inactive) | 90% | 91.6% | -1.95% (inactive) | 3.93% (inactive)
Cc1ccc(S(=O)(=O)N[C@@H](C)C(=O)N2CCC(C(=O)N3CCC[C@H]3C(=O)O)CC2)cc1 | 98% | 100% (inactive) | 98% (inactive) | 88.7% (inactive) | 102% (inactive) | 8.07% (inactive) | 93.6% | 102% | -4.4% (inactive) | 1.31% (inactive)
Cc1ccccc1NC(=O)CSc1nc(N)c(C#N)c(-c2cccs2)c1C#N | 115% | 77% (inactive) | 115% (inactive) | 72.3% (inactive) | 30.2% (active) | 3.09% (inactive) | 27.1% | 30.2% | -9.32% (inactive) | 6.83% (inactive)
COC(=O)c1sc(N)c(C(=O)OC)c1CSc1nc2sc3c(c2c(=O)n1C)CCC3 | 88% | 103% (inactive) | 88% (inactive) | 81.5% (inactive) | 62.3% (inactive) | 8.74% (inactive) | 53.5% | 62.3% | -2.84% (inactive) | 2.62% (inactive)
Cn1c(CN2CCOCC2)nc2cc(NC(=O)c3ccccc3Cl)ccc21 | 102% | 103% (inactive) | 102% (inactive) | 92% (inactive) | 97.1% (inactive) | -2.36% (inactive) | 99.5% | 97.1% | -3.55% (inactive) | -2.42% (inactive)
COc1cccc(CN2CCN(C(=O)CC(C)C)CC2)c1 | 92.5% | 76% (inactive) | 92.5% (inactive) | 87.4% (inactive) | 86.4% (inactive) | -2.34% (inactive) | 88.7% | 86.4% | 0.77% (inactive) | -0.83% (inactive)
O=C(O)CC1NC(=O)N(c2ccccc2)C1=O (stereo not given) | 108% | 85% (inactive) | 108% (inactive) | 109% (inactive) | 99.3% (inactive) | 7.85% (inactive) | 91.5% | 99.3% | -5.33% (inactive) | 0% (inactive)
Cc1ccc(-c2noc(C3CCCN(C(=O)c4ccc(F)cc4F)C3)n2)cc1 (stereo not given) | 99% | 94% (inactive) | 99% (inactive) | 87.4% (inactive) | 90% (inactive) | 1.88% (inactive) | 88.1% | 90% | -2.16% (inactive) | -9% (inactive)
